Measured values reported in ChEMBL document CHEMBL3407418, “Fragment-based drug discovery of 2-thiazolidinones as BRD4 inhibitors: 2. Structure-based optimization” (J Med Chem, 2015).

What was measured:
[1] = molecular target: Bromodomain-containing protein 4 (Homo sapiens, UniProt O60885); experiment: Inhibition of BRD4(1) (unknown origin) incubated for 4 hrs by (+)-JQ1 fluorescent ligand based fluorescence anisotrophy
[2] = Growth inhibition of human MM1S cells after 72 hrs by CellTiter-Glo luminescent cell viability assay; conditions: MM1.S
[3] = test system: MV4-11; experiment: Growth inhibition of human MV4-11 cells after 72 hrs by CellTiter-Glo luminescent cell viability assay; conditions: MV4-11, 72 h
[4] = test system: HT-29; experiment: Growth inhibition of human HT-29 cells after 72 hrs by SRB assay; type: functional, cell-based; conditions: HT-29, 72 h
Procedure, shortened: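 HT-29 cells are grown in McCoy's 5A with 10% FBS at 37 °C, 5% CO2. DMSO stocks (0.01 mol/L) are diluted in normal saline just before use. Cells are treated in triplicate with gradient concentrations for 72 h at 37 °C.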

[5] = molecular target: T1, ATPase family AAA domain-containing protein 2 (Homo sapiens) (UniProt Q6PL18); experiment: Binding affinity to ATAD2 (unknown origin) assessed as increase in protein melting temperature at 50 umol by real-time PCR system based thermal shift assay
T1 sequence (whole entry): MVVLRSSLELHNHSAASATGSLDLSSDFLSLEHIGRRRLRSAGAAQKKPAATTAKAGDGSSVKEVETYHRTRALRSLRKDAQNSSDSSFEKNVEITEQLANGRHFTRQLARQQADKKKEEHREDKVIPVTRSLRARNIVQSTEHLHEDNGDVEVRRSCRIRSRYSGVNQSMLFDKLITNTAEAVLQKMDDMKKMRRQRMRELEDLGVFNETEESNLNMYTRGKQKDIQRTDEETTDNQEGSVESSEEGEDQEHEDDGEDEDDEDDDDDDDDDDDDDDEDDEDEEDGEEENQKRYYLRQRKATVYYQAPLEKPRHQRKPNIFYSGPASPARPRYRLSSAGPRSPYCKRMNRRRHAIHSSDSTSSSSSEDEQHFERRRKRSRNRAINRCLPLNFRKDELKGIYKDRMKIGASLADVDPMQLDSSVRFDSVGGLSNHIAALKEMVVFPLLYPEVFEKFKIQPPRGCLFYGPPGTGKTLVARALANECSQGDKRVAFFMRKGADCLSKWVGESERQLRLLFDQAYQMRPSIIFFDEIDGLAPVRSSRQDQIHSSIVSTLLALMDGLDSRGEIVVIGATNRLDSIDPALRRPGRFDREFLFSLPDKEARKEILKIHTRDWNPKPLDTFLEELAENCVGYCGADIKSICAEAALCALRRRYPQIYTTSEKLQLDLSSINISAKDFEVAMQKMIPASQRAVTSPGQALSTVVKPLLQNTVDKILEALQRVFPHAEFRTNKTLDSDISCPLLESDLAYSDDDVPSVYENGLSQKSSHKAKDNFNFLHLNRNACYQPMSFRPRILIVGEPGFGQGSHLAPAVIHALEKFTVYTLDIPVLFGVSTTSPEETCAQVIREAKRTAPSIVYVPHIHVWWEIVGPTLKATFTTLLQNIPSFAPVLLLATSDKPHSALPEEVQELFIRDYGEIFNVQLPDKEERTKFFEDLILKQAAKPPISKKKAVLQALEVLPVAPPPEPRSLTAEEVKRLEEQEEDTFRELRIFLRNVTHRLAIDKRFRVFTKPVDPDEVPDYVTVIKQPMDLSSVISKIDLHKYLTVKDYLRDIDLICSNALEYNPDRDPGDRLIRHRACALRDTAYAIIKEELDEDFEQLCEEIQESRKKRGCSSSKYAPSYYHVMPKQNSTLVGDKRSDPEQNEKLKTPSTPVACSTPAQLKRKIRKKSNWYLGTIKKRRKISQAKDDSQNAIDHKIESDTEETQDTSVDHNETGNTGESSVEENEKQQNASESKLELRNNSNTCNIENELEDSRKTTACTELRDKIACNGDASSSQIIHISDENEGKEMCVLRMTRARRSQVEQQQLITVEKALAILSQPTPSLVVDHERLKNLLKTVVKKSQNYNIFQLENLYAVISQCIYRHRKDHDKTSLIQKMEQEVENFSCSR
Procedure, shortened: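 Bromodomain proteins in 10 mmol HEPES pH 7.5, 500 mmol NaCl at 75 μg/mL final; compound at 50 µmol final; SYPRO Orange probe at 1:1000. Four replicates per protein mixture. Melt curve read on a real-time PCR instrument, heating 25 °C to 99 °C at 1 °C/min under continuous fluorescence reading; binding taken as the rise in protein melting temperature.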

[6] = molecular target: CYP2C19 (Homo sapiens, UniProt P33261); experiment: Inhibition of CYP2C19 in human liver microsomes at 10 uM using mephenytoin substrate preincubated for 5 mins before NADPH addition and measured after 20 mins post NADPH addition; type: ADME; conditions: probe mephenytoin
Procedure, shortened: (§1)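 Human liver microsomes 0.2 mg/mL, 1 mmol NADPH, 100 mmol phosphate pH 7.4, probe cocktail (10 μM midazolam, 100 μM testosterone, 10 μM dextromethorphan, 20 μM diclofenac, 100 μM phenacetin, 100 μM mephenytoin), test compound 10 μM or PBS; organic solvent <1%. 5 min preincubation at 37 °C, NADPH-generating system start, 20 min reaction; inhibition from metabolite formation relative to PBS.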

[7] = molecular target: Cytochrome P450 2C19 (Homo sapiens, UniProt P33261); experiment: Time dependent inhibition of CYP2C19 in human liver microsomes at 10 uM using mephenytoin substrate preincubated for 5 mins before NADPH addition and measured after 20 mins post NADPH addition; type: ADME
[8] = molecular target: Cytochrome P450 2C9 (Homo sapiens, UniProt P11712); experiment: Time dependent inhibition of CYP2C9 in human liver microsomes at 10 uM using diclofenac substrate preincubated for 5 mins before NADPH addition and measured after 20 mins post NADPH addition; type: ADME
[9] = Stability in human liver microsomes assessed as clearance at 1 uM pre-incubated for 5 mins followed by NADPH addition and measured after 5 to 30 mins post NADPH addition by LC/MS/MS method; type: ADME; conditions: read-out: CLH
Procedure, shortened: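 Human liver microsomes (0.5 mg/mL) preincubated with 1 µM compound for 5 min at 37 °C in 0.1 M phosphate pH 7.4 with 1 mmol EDTA and 5 mmol MgCl2. Started with 1 mmol NADPH; sampled at 0, 5, 10 and 30 min. Quenched with equal volume of cold acetonitrile, vortexed, and centrifuged at 10,000 × g.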

[10] = molecular target: T2, CYP3A4 (Homo sapiens, UniProt P08684); experiment: Inhibition of CYP3A4 in human liver microsomes at 10 uM using midazolam substrate preincubated for 5 mins before NADPH addition and measured after 20 mins post NADPH addition; type: ADME; conditions: probe midazolam; procedure, shortened: as §1
[11] = molecular target: T3, CYP1A2 (Homo sapiens, UniProt P05177); experiment: Inhibition of CYP1A2 in human liver microsomes at 10 uM using phenacetin substrate preincubated for 5 mins before NADPH addition and measured after 20 mins post NADPH addition; type: ADME; conditions: probe phenacetin; procedure, shortened: as §1
T3 sequence (P05177 whole entry): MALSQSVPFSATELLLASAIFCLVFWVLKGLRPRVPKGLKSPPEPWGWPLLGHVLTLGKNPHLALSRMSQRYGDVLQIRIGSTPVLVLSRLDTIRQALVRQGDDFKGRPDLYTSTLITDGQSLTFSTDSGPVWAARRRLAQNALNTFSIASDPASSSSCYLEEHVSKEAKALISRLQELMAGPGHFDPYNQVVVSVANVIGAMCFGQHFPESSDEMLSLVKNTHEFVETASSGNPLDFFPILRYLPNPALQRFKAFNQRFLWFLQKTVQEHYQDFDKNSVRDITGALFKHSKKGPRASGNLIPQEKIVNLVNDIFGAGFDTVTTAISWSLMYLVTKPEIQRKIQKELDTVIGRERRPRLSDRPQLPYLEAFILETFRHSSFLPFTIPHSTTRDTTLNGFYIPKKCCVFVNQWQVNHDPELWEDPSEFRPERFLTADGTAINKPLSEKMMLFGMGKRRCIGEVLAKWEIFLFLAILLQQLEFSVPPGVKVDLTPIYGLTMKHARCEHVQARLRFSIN

[12] = molecular target: CYP2C9 (Homo sapiens, UniProt P11712); experiment: Inhibition of CYP2C9 in human liver microsomes at 10 uM using diclofenac substrate preincubated for 5 mins before NADPH addition and measured after 20 mins post NADPH addition; type: ADME; conditions: liver microsomes, probe diclofenac; procedure, shortened: as §1
[13] = molecular target: T2, CYP3A4; experiment: Inhibition of CYP3A4 in human liver microsomes at 10 uM preincubated for 5 mins before NADPH addition and measured after 20 mins post NADPH addition; type: ADME
[14] = molecular target: CYP2D6 (Homo sapiens, UniProt P10635); experiment: Inhibition of CYP2D6 in human liver microsomes at 10 uM using dextromethorphan substrate preincubated for 5 mins before NADPH addition and measured after 20 mins post NADPH addition; type: ADME; conditions: liver microsomes, probe dextromethorphan; procedure, shortened: as §1
CYP2D6, sequence (P10635 whole entry): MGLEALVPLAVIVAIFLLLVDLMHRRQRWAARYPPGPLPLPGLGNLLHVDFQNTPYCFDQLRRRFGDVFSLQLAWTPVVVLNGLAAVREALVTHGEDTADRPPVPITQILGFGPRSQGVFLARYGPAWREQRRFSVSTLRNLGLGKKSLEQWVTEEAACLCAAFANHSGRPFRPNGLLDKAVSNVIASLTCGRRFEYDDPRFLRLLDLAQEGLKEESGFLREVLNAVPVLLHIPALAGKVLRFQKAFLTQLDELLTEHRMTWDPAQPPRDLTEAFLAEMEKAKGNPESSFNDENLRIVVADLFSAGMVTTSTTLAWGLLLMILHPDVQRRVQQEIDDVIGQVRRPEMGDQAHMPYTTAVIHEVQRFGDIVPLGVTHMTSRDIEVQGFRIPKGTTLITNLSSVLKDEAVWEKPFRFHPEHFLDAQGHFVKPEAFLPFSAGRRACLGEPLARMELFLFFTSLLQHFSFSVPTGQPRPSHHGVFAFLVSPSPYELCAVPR

T2 sequence (P08684 whole entry): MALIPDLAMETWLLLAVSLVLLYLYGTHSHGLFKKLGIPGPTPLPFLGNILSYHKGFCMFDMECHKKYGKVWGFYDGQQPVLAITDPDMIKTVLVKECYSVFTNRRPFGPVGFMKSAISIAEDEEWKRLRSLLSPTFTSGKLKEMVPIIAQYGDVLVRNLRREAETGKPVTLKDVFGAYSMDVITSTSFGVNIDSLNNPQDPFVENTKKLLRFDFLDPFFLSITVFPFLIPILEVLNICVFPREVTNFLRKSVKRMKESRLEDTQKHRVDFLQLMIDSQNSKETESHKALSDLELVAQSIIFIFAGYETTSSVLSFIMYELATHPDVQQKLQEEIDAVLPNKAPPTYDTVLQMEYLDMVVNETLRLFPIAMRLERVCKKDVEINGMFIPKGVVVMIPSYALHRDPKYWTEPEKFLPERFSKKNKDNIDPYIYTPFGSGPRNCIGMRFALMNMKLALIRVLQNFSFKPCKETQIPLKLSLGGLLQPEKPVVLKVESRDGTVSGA
Cytochrome P450 2C9, sequence (P11712 whole entry): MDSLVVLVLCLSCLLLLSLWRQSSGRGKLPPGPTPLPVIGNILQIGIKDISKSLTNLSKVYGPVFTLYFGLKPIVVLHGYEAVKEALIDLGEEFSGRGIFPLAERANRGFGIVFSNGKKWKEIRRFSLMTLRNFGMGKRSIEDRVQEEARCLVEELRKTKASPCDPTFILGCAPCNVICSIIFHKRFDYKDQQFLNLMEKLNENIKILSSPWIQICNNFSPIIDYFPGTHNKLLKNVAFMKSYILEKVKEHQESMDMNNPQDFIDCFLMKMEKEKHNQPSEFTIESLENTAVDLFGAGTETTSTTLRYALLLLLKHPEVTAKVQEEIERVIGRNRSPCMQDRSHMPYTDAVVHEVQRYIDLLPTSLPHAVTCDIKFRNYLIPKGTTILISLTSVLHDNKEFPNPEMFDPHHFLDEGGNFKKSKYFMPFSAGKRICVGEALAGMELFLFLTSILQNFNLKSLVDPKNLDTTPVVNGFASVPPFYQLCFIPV
CYP2C9, sequence (P11712 whole entry): as above
CYP2C19, sequence (P33261 whole entry): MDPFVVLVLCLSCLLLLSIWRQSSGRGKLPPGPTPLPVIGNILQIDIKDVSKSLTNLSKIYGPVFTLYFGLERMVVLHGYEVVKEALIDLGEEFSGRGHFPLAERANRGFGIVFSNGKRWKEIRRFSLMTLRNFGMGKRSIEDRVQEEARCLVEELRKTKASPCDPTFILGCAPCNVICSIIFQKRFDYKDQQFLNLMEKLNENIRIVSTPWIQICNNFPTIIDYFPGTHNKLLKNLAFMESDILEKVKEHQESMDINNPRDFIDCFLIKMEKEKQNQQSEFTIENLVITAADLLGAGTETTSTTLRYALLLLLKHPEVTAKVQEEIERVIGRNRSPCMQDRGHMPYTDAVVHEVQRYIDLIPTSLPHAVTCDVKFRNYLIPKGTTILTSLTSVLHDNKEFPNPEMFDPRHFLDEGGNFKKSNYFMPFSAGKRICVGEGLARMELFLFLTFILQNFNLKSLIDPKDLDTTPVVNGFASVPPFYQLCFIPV
Cytochrome P450 2C19, sequence (P33261 whole entry): as above

Structure (SMILES)	IC50 [1] [nM]	IC50 [2] [nM]	IC50 [3] [nM]	IC50 [4] [nM]	further results
O=c1[nH]c(-c2ccccc2F)cs1	> 100000				
Cc1c(NC(=O)C2CC2)cc(-c2csc(=O)[nH]2)cc1S(=O)(=O)NC1CCCC1	220	1760	450	28500	
O=c1[nH]c(-c2cc(Br)cc(S(=O)(=O)NC3CCCC3)c2)cs1	300			57100	
Cc1c(NC(=O)c2cccs2)cc(-c2csc(=O)[nH]2)cc1S(=O)(=O)NC1CCCC1	790	4090	602	20100	
O=c1[nH]c(-c2cccc(S(=O)(=O)NCc3ccccc3)c2)cs1	> 10000				
CCCC(=O)Nc1cc(-c2csc(=O)[nH]2)cc(S(=O)(=O)NC2CCCC2)c1C	930			23500	
COc1ccc(NS(=O)(=O)c2cccc(-c3csc(=O)[nH]3)c2)cc1	> 10000				
O=c1[nH]c(-c2cccc(S(=O)(=O)NC3CC3)c2)cs1	2260				
O=c1[nH]c(-c2ccc(F)c(S(=O)(=O)NC3CCCC3)c2)cs1	500			35200	
Nc1ccc(NS(=O)(=O)c2cccc(-c3csc(=O)[nH]3)c2)cc1	8330				
O=c1[nH]c(-c2cccc(S(=O)(=O)NCCc3cccs3)c2)cs1	> 10000				
CCCC(=O)Nc1cc(-c2csc(=O)[nH]2)cc(S(=O)(=O)NC2CCCC2)c1	170	2530	791	13900	
O=c1[nH]c(-c2cccc(S(=O)(=O)NC3CCOC3)c2)cs1 (stereo unspecified)	5820				
Cc1sc2c(c1C)C(c1ccc(Cl)cc1)=N[C@@H](CC(=O)OC(C)(C)C)c1nnc(C)n1-2		109	23	104	ΔTm [5]: 1.04 °C; inhibition at 20 min, 10 µM [6]: 18%; TDI [7]: Active; TDI [8]: Active; microsomal CLint at 1 µM [9]: 78 µL/min/mg; inhibition at 20 min, 10 µM [10]: 30%; inhibition at 20 min, 10 µM [11]: 2%; inhibition at 20 min, 10 µM [12]: 18%; inhibition at 20 min, 10 µM [13]: 28%; inhibition at 20 min, 10 µM [14]: 2%
COCC(=O)Nc1ccc(-c2csc(=O)[nH]2)cc1S(=O)(=O)NC1CCCC1	400	2310	681	24600	
O=c1[nH]c(-c2ccc(Cl)c(S(=O)(=O)NC3CCCC3)c2)cs1	250	3370	341	23700	
O=c1[nH]c(-c2cccc(S(=O)(=O)Nc3ccon3)c2)cs1	7340				
O=c1[nH]c(-c2cccc(S(=O)(=O)NC3CCCC3)c2)cs1	1400				
Nc1cc(-c2csc(=O)[nH]2)cc(S(=O)(=O)NC2CCCC2)c1	460	3580	689	6150	
O=c1[nH]c(-c2cccc(S(=O)(=O)NC3CCCCC3)c2)cs1	2060				
O=c1[nH]c(-c2cccc(S(=O)(=O)NCC3CCCO3)c2)cs1 (stereo unspecified)	9310				
O=C(Nc1ccc(-c2csc(=O)[nH]2)cc1S(=O)(=O)NC1CCCC1)C1CC1	800			13000	
